Experiment [1] has as its system SH-SY5Y. Put plainly: Neuroprotective activity against H2O2-induced cell damage in human SH-SY5Y cells assessed as increase in cell viability preincubated for 24 hrs followed by H2O2 addition and measured after 4 hrs by MTT assay. The format is functional, cell-based. In a few lines:
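Cells at 3.5×10^4 cells/mL in 96-well plates were grown 24 h (37 °C, 5% CO2). Test agent was added at five concentrations for 24 h, then H2O2 (4.8 mM stock) to model and drug wells. After PBS washes, MTT (5 mg/mL) was added for 4 h, formazan was dissolved in DMSO and OD was read at 550 nm. Proliferation rate = (drug − injury OD)/(control − injury OD). EC50 came from a formula using maximum concentration and summed, maximal and minimal rates.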

Experiment [2] can be described thus: Inhibition of H2O2-induced apoptosis in human HBMEC2 cells assessed as necrotic cells at 3.13 uM preincubated for 24 hrs followed by H2O2 addition measured after 4 hrs by Annexin V-FITC/propidium iodide staining based flow cytometry (reference value: 0.4 %). The class given is functional, HBMEC-2. Further details: scale not given: the % may be the effect or the level left. In a few lines: (§1)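 Cells were seeded at 3.5×10^4 cells/mL in 6-well plates at 37 °C, 5% CO2. Compound was added at three concentrations for 24 h, then H2O2 (4.8 mM stock solution) to model and drug wells for 4 h. Cells were collected, washed in cold PBS and resuspended in annexin-binding buffer. Staining was annexin V-FITC 10 min, then PI 5 min, in the dark, followed by flow cytometry with quadrant gating.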
On the technique in general: A flow cytometer gives signals particle by particle.

The subject of experiment [3] is SH-SY5Y. As to the kind of experiment: Inhibition of H2O2-induced apoptosis in human SH-SY5Y cells assessed as normal cells at 6.25 uM preincubated for 24 hrs followed by H2O2 addition measured after 4 hrs by Annexin V-FITC/propidium iodide staining based flow cytometry (reference value: 67.2 %). The format is functional. On the set-up: scale not given: the % may be the effect or the level left. In a few lines:
as §1

A short description of experiment [4]: Inhibition of H2O2-induced apoptosis in human HBMEC2 cells assessed as late apoptotic cells at 1.56 uM preincubated for 24 hrs followed by H2O2 addition measured after 4 hrs by Annexin V-FITC/propidium iodide staining based flow cytometry (reference value: 29.4 %). The class given is functional, HBMEC-2. Further details: scale not given: the % may be the effect or the level left. In outline:
as §1

The term EC50 denotes the midpoint of the concentration-response curve. Regarding `COc1cc(CNC(=O)/C=C/c2cc(OC)c(OC)cc2OC)ccc1O`, the EC50 in the experiment on SH-SY5Y [1] came out at 2410 nM. Further, the figures for the Activity (in experiment [2]; in the experiment with SH-SY5Y [3]; in experiment [4]) were 0.1%, 82.3% and 19.3%, respectively.

Values taken from ChEMBL document CHEMBL4406851, “Design, synthesis and biological evaluation of cinnamic acid derivatives with synergetic neuroprotection and angiogenesis effect” (Eur J Med Chem, 2019).
